Source: PubChem BioAssay AID2465 (Broad Institute, 2010)
Screen size: about 24,000 compounds; fewer than 10 were called active. Cut-off read from the data, not from the text of the source: active = caspase activation above about 5.9%; inconclusive = no clear call, values can overlap the other calls; inactive = below about 2.2%. These entries were drawn from the full list.

Test: A1 inhibitors via caspase activation, primary screen, cell-based, luminescence, HTS, two replicates (AID 2465)
Details: MEF A1-2A-BIM cells, caspase-Glo luminescence, 3 h; hits give high values; percent of clofoctol response, DMSO zero; concentration not given here
Method in brief: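 system = A1-2A-BIM-expressing MEF cells | quantity = 2500 MEF cells/well | dosing = 50 nL compound per well, pinned | schedule = overnight cell settling, then 3 h compound exposure, 37 °C | signal = luminescence from DEVD-luciferin Caspase-Glo reagent, 1:1 in 50 mM HEPES, 1 h RT | read-out = Caspase-3/7 activation, seen as rise in luminescence signal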

Caspase activation, inactive:
Cc1ccc(S(=O)(=O)N(C)C[C@H]2Oc3c(NC(=O)c4ccc(-c5nccs5)cc4)cccc3C(=O)N([C@H](C)CO)C[C@H]2C)cc1 -0.882%, Cc1ccc(S(=O)(=O)N(C)C[C@H]2OCCCC[C@@H](C)Oc3ccc(NC(=O)NC4CCCCC4)cc3C(=O)N([C@H](C)CO)C[C@@H]2C)cc1 -0.124%, C[C@@H]1CN([C@H](C)CO)C(=O)c2cc(NC(=O)Nc3ccc(F)cc3)ccc2O[C@@H]1CN(C)Cc1ccc(Cl)c(Cl)c1 0.0143%, C[C@H]1CN([C@@H](C)CO)C(=O)c2cccc(NS(=O)(=O)c3cccs3)c2O[C@H]1CN(C)Cc1ccc(C(=O)Nc2ccccc2N)cc1 -0.485%, C[C@@H]1CN([C@H](C)CO)C(=O)Cc2cc(NC(=O)Nc3ccc4c(c3)OCO4)ccc2O[C@@H]1CN(C)Cc1ccc(C(=O)Nc2ccccc2N)cc1 -1.67%, O=C(CCCCCC(=O)N/N=C/c1ccc[nH]1)NO -0.622%, C[C@@H]1CCCCO[C@@H](CN(C)Cc2ccc3c(c2)OCO3)[C@@H](C)CN([C@@H](C)CO)C(=O)c2cc(NC(=O)C3CCCCC3)ccc2O1 1.06%, Cc1noc(C)c1NC(=O)N(C)C[C@@H]1OCCCC[C@H](C)Oc2ccc(NC(=O)NC3CCCCC3)cc2C(=O)N([C@H](C)CO)C[C@H]1C -1.23%, Cc1noc(C)c1S(=O)(=O)N(C)C[C@H]1OCCCC[C@@H](C)Oc2ccc(NC(=O)c3ccccc3)cc2C(=O)N([C@@H](C)CO)C[C@H]1C 0.679%, C[C@@H]1CCCCO[C@@H](CN(C)Cc2ccncc2)[C@H](C)CN([C@H](C)CO)C(=O)c2cc(NC(=O)NC3CCCCC3)ccc2O1 0.887%, C[C@@H]1CCCCO[C@@H](CN(C)C(=O)C2CCCCC2)[C@H](C)CN([C@H](C)CO)C(=O)c2cc(NC(=O)c3ccccc3)ccc2O1 -0.0371%, CNC[C@@H]1Oc2ccc(NC(=O)C3CCCCC3)cc2CC(=O)N([C@@H](C)CO)C[C@H]1C -2%, Cc1noc(C)c1NC(=O)Nc1ccc2c(c1)CC(=O)N([C@@H](C)CO)C[C@H](C)[C@H](CN(C)S(=O)(=O)c1c(C)noc1C)O2 -0.264%, C[C@@H]1CN([C@H](C)CO)C(=O)Cc2cc(NC(=O)C3CCCCC3)ccc2O[C@H]1CN(C)S(=O)(=O)c1ccc(Cl)cc1 -0.597%, Cc1noc(C)c1NC(=O)N(C)C[C@H]1OCCCC[C@H](C)Oc2ccc(NC(=O)Cc3ccccc3)cc2C(=O)N([C@H](C)CO)C[C@@H]1C -0.000815%, Cc1noc(C)c1S(=O)(=O)N(C)C[C@@H]1OCCCC[C@H](C)Oc2ccc(NC(=O)NC3CCCCC3)cc2C(=O)N([C@@H](C)CO)C[C@H]1C 2.87%, COc1cc(O)cc(OC)c1/C=N/NC(=O)c1ccccc1O -0.325%, C[C@@H]1CCCCO[C@@H](CN(C)C(=O)Nc2cccc3ccccc23)[C@H](C)CN([C@@H](C)CO)C(=O)c2cc(NS(=O)(=O)c3ccccc3)ccc2O1 0.255%, COc1ccc(S(=O)(=O)Nc2ccc3c(c2)C(=O)N([C@@H](C)CO)C[C@H](C)[C@@H](CN(C)C(=O)Nc2ccc4c(c2)OCO4)OCCCC[C@@H](C)O3)cc1 0.557%, C[C@H]1CCCCO[C@@H](CN(C)Cc2ccc3c(c2)OCO3)[C@@H](C)CN([C@@H](C)CO)C(=O)c2cc(NC(=O)c3ccccc3)ccc2O1 -0.254%, C[C@@H]1CN([C@@H](C)CO)C(=O)c2cc(NC(=O)Nc3ccccc3)ccc2O[C@H]1CN(C)S(=O)(=O)c1ccccc1 -0.0866%, C[C@@H]1CCCCO[C@H](CN(C)C(=O)Nc2cccc3ccccc23)[C@H](C)CN([C@@H](C)CO)C(=O)c2cc(NC(=O)CCCN(C)C)ccc2O1 -0.756%, COc1ccc(CN(C)C[C@@H]2OCCCC[C@H](C)Oc3ccc(NS(=O)(=O)c4ccc(F)cc4)cc3C(=O)N([C@@H](C)CO)C[C@@H]2C)cc1 0.494%, O=C(NO)c1cccc(C(=O)N/N=C/c2c[nH]c3ccccc23)c1 -1.04%, C[C@@H]1CN([C@@H](C)CO)C(=O)CCCn2nncc2CO[C@@H]1CN(C)S(=O)(=O)c1ccc(-c2ccccc2)cc1 -0.179%, Cc1ccc(S(=O)(=O)Nc2ccc3c(c2)C(=O)N([C@H](C)CO)C[C@H](C)[C@H](CN(C)C(=O)Nc2ccc4c(c2)OCO4)OCCCC[C@@H](C)O3)cc1 -0.5%, C[C@@H]1CCCCO[C@@H](CN(C)Cc2ccccc2)[C@H](C)CN([C@H](C)CO)C(=O)c2cc(NC(=O)Nc3cccc4ccccc34)ccc2O1 1.29%, C[C@@H]1CCCCO[C@@H](CN(C)CC2CCCCC2)[C@H](C)CN([C@H](C)CO)C(=O)c2cc(NC(=O)C3CCCCC3)ccc2O1 0.00789%, CC(C)NC(=O)Nc1ccc2c(c1)C(=O)N([C@H](C)CO)C[C@H](C)[C@@H](CN(C)Cc1ccc3c(c1)OCO3)OCCCC[C@H](C)O2 -0.756%, CNC[C@H]1OCCCC[C@@H](C)Oc2ccc(NS(C)(=O)=O)cc2C(=O)N([C@@H](C)CO)C[C@H]1C -0.624%, COc1ccc(S(=O)(=O)Nc2ccc3c(c2)C(=O)N([C@H](C)CO)C[C@@H](C)[C@H](CN(C)C(=O)c2ccncc2)OCCCC[C@@H](C)O3)cc1 0.262%, C[C@H]1CN([C@@H](C)CO)C(=O)CCCn2cc(nn2)CO[C@@H]1CN(C)S(=O)(=O)c1ccccc1C#N 0.483%, C[C@H]1CN([C@@H](C)CO)C(=O)Cc2cc(NC(=O)CCCCCC(=O)Nc3ccccc3N)ccc2O[C@@H]1CN(C)Cc1ccncc1 -0.722%, CC(C)NC(=O)Nc1ccc2c(c1)C(=O)N([C@@H](C)CO)C[C@@H](C)[C@H](CN(C)Cc1ccc(Cl)c(Cl)c1)OCCCC[C@H](C)O2 -1.26%, COc1ccc(NC(=O)N(C)C[C@H]2OCCCC[C@H](C)Oc3ccc(NC(=O)NC4CCCCC4)cc3C(=O)N([C@@H](C)CO)C[C@@H]2C)cc1 -0.198%, C[C@@H]1CN([C@H](C)CO)C(=O)c2cc(NC(=O)Cn3cnnn3)ccc2O[C@@H]1CN(C)C(=O)Nc1ccc2c(c1)OCO2 -0.00909%, C[C@H](CO)N1C[C@H](C)[C@@H](CN(C)CC2CC2)OCCCC[C@H](C)Oc2ccc(NC(=O)Cc3ccccc3)cc2C1=O 0.105%, CCCN(C)C[C@@H]1OCCCC[C@@H](C)Oc2ccc(NC(=O)Nc3ccc(C(F)(F)F)cc3)cc2C(=O)N([C@H](C)CO)C[C@H]1C 1.62%, C[C@H](CO)N1C[C@H](C)[C@@H](CN(C)Cc2ccncc2)Oc2ccc(NS(=O)(=O)c3ccc(Cl)cc3)cc2CC1=O -1.19%
